The source made the active and inactive calls. The calls are words filed in the database; no cut-off is given here.
How the values were obtained:
[1] = Ratio of EC50 for antibacterial activity against Escherichia coli K-12 BW25113 to EC50 for Staphylococcus aureus SH1000; assay type: functional
Staphylococcus aureus [2] = assay: Potentiation of ciprofloxacin-induced antibacterial activity against methicillin resistant Staphylococcus aureus USA300 JE2 assessed as fold reduction in ciprofloxacin EC50 incubated for 18 hrs in presence of 0.5 times MIC ciprofloxacin by broth microdilution method relative to ciprofloxacin; assay type: functional
[3] = biological target: T1, DNA gyrase (Escherichia coli) (UniProt P0AES6+P0AES4); assay: Inhibition of Escherichia coli DNA gyrase (A2B2 tetramer) assessed as Fraction supercoiled at 12.5 uM using relaxed pBR322 as substrate preincubated for 30 mins followed by enzyme addition by SYBR staining-based agarose gel electrophoresis method; assay type: protein-complex assay
In short: (§1)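 Supercoiling of relaxed pBR322 by DNA gyrase, with products (relaxed, […], supercoiled) resolved by agarose gel electrophoresis. Supercoiled fraction quantified by densitometry. Mean ± SEM of 3 technical replicates.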

[4] = test system: Staphylococcus aureus subsp. aureus USA300; assay: Inhibition of AddAB in Staphylococcus aureus USA300 JE2 transformed with pCN34 PrecA-gfp reporter plasmid assessed as inhibition of SOS response by measuring reduction in green fluorescence per cell at 66 uM measured at 15 mins interval for 17 hrs by GFP reporter gene assay
In short: (§2)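 S. aureus JE2 carrying a recA-promoter GFP reporter. […] Cell number was read as OD600 and SOS activation as GFP fluorescence, then normalized as fluorescence per cell. Mean ± SEM, n = 3 biological replicates.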

[5] = biological target: T1, DNA gyrase (Escherichia coli); assay: Inhibition of Escherichia coli DNA gyrase (A2B2 tetramer) at 12.5 uM using relaxed pBR322 as substrate preincubated for 30 mins followed by enzyme addition by SYBR staining-based agarose gel electrophoresis method; assay type: protein-complex assay; in short: as §1
Staphylococcus aureus [6] = assay: Synergistic antibacterial activity against Staphylococcus aureus USA300 JE2 assessed as ciprofloxacin dose reduction index at 100 uM at 1:1 test compound to ciprofloxacin measured every 30 mins for 17 hrs; assay type: functional
In short: (§3)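 OD600 recorded over 17 h at 37 °C. Exponential-phase growth rate used for dose–response EC50 fitting. Combination index and dose-reduction index calculated by the Chou–Talalay method versus fraction affected.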

[7] = Inhibition of N-terminal his6-tagged AddB (unknown origin) expressed in Escherichia coli BL21 cells transformed with pET28 plasmid by Western blot based pull down assay
In short: (§4)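 Pulldown from E. coli SoluBL21 expressing StrepII-tagged AddA and His6-tagged AddB from pET28b+, induced overnight at 16 °C. Lysates were obtained by sonication and incubated with compound-functionalized Sepharose or DMSO-treated, Tris-quenched control beads. Beads were washed three times in lysis buffer and eluted in SDS-PAGE sample buffer. Western blots used anti-His6 and anti-StrepII detection.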

Escherichia coli = assay: Inhibition of Escherichia coli DNA topoisomerase IV using supercoiled pQE80L as substrate at 12.5 uM incubated for 30 mins by ethidium bromide staining-based agarose gel electrophoresis method
[8] = Inhibition of N-terminal strep2-tagged AddA (unknown origin) expressed in Escherichia coli BL21 cells transformed with pET28 plasmid by Western blot based pull down assay; in short: as §4
[9] = test system: Staphylococcus aureus subsp. aureus USA300; assay: Inhibition of AddAB in Staphylococcus aureus USA300 JE2 transformed with pCN34 PrecA-gfp reporter plasmid assessed as decrease in cell number at 66 uM measured at 15 mins interval for 17 hrs by GFP reporter gene assay; in short: as §2
[10] = test system: Staphylococcus aureus subsp. aureus USA300; details: JE2, 66 uM
Staphylococcus aureus [11] = assay: Synergistic antibacterial activity against Staphylococcus aureus USA300 JE2 assessed as dose reduction index at 100 uM at 1:1 test compound to ciprofloxacin measured every 30 mins for 17 hrs; assay type: functional; in short: as §3
Staphylococcus aureus [12] = assay: Synergistic antibacterial activity against Staphylococcus aureus USA300 JE2 assessed as dose reduction index at 100 uM at 1:2 test compound to ciprofloxacin measured every 30 mins for 17 hrs; assay type: functional; in short: as §3
Staphylococcus aureus [13] = assay: Synergistic antibacterial activity against Staphylococcus aureus USA300 JE2 assessed as ciprofloxacin dose reduction index at 100 uM at 1:2 test compound to ciprofloxacin measured every 30 mins for 17 hrs; assay type: functional; in short: as §3

SMILES	Ratio EC50 [1]	fold change (FC) (Staphylococcus aureus [2])	other results
O=C(O)c1cn(C2CC2)c2cc(N3CCN(C(=S)Nc4cc(Cl)cc(Cl)c4)CC3)c(F)cc2c1=O	2 - 5	>3	
O=C(O)c1cn(C2CC2)c2cc(N3CCN(C(=S)Nc4ccc([N+](=O)[O-])cc4)CC3)c(F)cc2c1=O		20	
O=C(O)c1cn(C2CC2)c2cc(N3CCN(C(=S)Nc4ccc(C(F)(F)F)cc4)CC3)c(F)cc2c1=O	2 - 5	>3	Ratio [3]: 1.2; inhibition [4]: Active; inhibition [5]: inactive; Activity_index (Staphylococcus aureus [6]): 2.9; inhibition [7]: Active; inhibition (Escherichia coli): inactive; inhibition [8]: Active; inhibition [9]: Active
O=C(O)c1cn(C2CC2)c2cc(N3CCNCC3)c(F)cc2c1=O			inhibition (Escherichia coli): Active; inhibition [10]: Active; inhibition [9]: Active
O=C(O)c1cn(C2CC2)c2cc(N3CCN(C(=S)Nc4cccc(F)c4)CC3)c(F)cc2c1=O	2 - 5	>3	
CCn1cc(C(=O)O)c(=O)c2cnc(N3CCN(C(=S)Nc4cccc(F)c4)CC3)nc21	>10	>4	
CCn1cc(C(=O)O)c(=O)c2cnc(N3CCN(C(=O)Nc4ccccc4)CC3)nc21		>4	Ratio [3]: 1.1; inhibition [5]: inactive; inhibition (Escherichia coli): inactive
CCn1cc(C(=O)O)c(=O)c2cnc(N3CCN(C(=S)Nc4cc(Cl)cc(Cl)c4)CC3)nc21	>50	>4	
CCn1cc(C(=O)O)c(=O)c2cnc(N3CCN(C(=S)Nc4ccc(C(F)(F)F)cc4)CC3)nc21	>10	>4	
O=C(O)c1cn(C2CC2)c2cc(N3CCN(C(=S)Nc4cc(C(F)(F)F)cc(C(F)(F)F)c4)CC3)c(F)cc2c1=O		>4	
O=C(O)c1cn(C2CC2)c2cc(N3CCN(C(=S)Nc4cccc([N+](=O)[O-])c4)CC3)c(F)cc2c1=O		>4	
CCn1cc(C(=O)O)c(=O)c2cnc(N3CCN(C(=S)Nc4cccc(C(F)(F)F)c4)CC3)nc21	>10	>4	Ratio [3]: 1.1; inhibition [5]: inactive; Activity_index (Staphylococcus aureus [6]): 1.8; Activity_index (Staphylococcus aureus [11]): 2.2; inhibition (Escherichia coli): inactive
CCn1cc(C(=O)O)c(=O)c2cnc(N3CCN(C(=S)Nc4cccc(Cl)c4)CC3)nc21	>10	>4	Ratio [3]: 1.1; Activity_index (Staphylococcus aureus [12]): 2; Activity_index (Staphylococcus aureus [13]): 2.2; inhibition [5]: inactive
O=C(O)c1cn(C2CC2)c2cc(N3CCN(C(=S)Nc4cccc(C(F)(F)F)c4)CC3)c(F)cc2c1=O	2 - 5	>3	
O=C(O)c1cn(C2CC2)c2cc(N3CCN(C(=S)Nc4cccc(Cl)c4)CC3)c(F)cc2c1=O	2 - 5	>3	
CCn1cc(C(=O)O)c(=O)c2cnc(N3CCN(C(=S)Nc4cc(C(F)(F)F)cc(C(F)(F)F)c4)CC3)nc21	>10	>4	
O=C(O)c1cn(C2CC2)c2cc(N3CCN(C(=O)Nc4ccccc4)CC3)c(F)cc2c1=O			inhibition [7]: inactive; inhibition [8]: inactive
